Published values of several laboratories.
Compare with care: the assays were run in different laboratories.
Observed: cell growth or viability

CN(C)CCNC(=O)c1ccc(-c2nc3ccc4[nH]ncc4c3c3c2CCCC3)cc1  GI50 (ML-2; 72 h): 152 nM
CCCCCCCCCCCCCCCCCCOc1cccc(CC(=O)OCC[N+](C)(C)C)c1  inhibition (NCI-H226; SRB; 10 µM): 5.79%
C=C1C[C@@]23CC[C@H]4[C@@](C)(CCC[C@@]4(C)C(=O)O)[C@@H]2CC[C@@H]1C3  IC50 (HuCC-A1; MTT; 75 h): 108000 nM
CCCCCCCCCCCCCCCCCCOc1ccccc1CC(=O)OCC[N+]1(C)CCCC1  inhibition (NCI-H226; SRB; 10 µM): 86.6%
Cc1nc(Nc2ncc(C(=O)Nc3c(C)cccc3Cl)s2)cc(N2CC[C@H](O)C2)n1  IC50 (SU-DHL-8; ATP luminescence; 72 h): > 10000 nM
Cc1n[nH]c2ccc3nc(-c4ccc(C(=O)NCCN(C)C)cc4F)c4c(c3c12)CCCC4  GI50 (ML-2; 72 h): 95 nM
CCCCCCCCCCCCCCCCCCOc1cccc(CC(=O)OCC[N+]2(C)CCOCC2)c1  inhibition (NCI-H226; SRB; 10 µM): 6.29%
CN1CCC(NC2CCc3[nH]c4c(C(N)=O)ccc(-c5ccccc5Cl)c4c3C2)CC1 (stereo not shown)  IC50 (MINO; 96 h): 27.3 nM
CC(C)(C)c1cnc(CSc2cnc(NC(=O)C3CCN(C(=O)CCCCCCCN4Cc5cc6c(cc5C4)C(=O)N(C4CCC(=O)NC4=O)C6=O)CC3)s2)o1 (stereo not shown)  IC50 (NCI-H226; MTT): 57 nM
CCc1nc(C(N)=O)c(Nc2ccc(N3CCC(N4CCN(C)CC4)CC3)c(OC)c2)nc1NC1CCOCC1  GI50 (U-937; 72 h): 4390 nM
Nc1ccccc1NC(=O)c1ccc(Cn2cnc3c(Nc4ccc(Cl)cc4)ncnc32)cc1  IC50 (U-937; MTT; 72 h): 920 nM
COc1cccc2c1C(=O)c1c(O)c3c(c(O)c1C2=O)C[C@@](O)(C(=O)CO)C[C@@H]3O[C@H]1C[C@H](N)[C@H](O)[C@H](C)O1  IC50 (HuCC-A1; MTT): 861 nM
CC(C)(C)c1cc(NC(=O)Nc2ccc(-c3cn4c(n3)sc3cc(OCCN5CCOCC5)ccc34)cc2)no1  GI50 (ML-2; 72 h): > 10000 nM
CCCCCCCCCCCCCCCCCCOc1ccc(CC(=O)OCC[N+](CC)(CC)CC)cc1  inhibition (NCI-H226; SRB; 10 µM): 16.1%
Cc1n[nH]c2ccc3nc(-c4ccc(C(=O)NCCN(C)C)cc4)c4c(c3c12)CCCC4  GI50 (ML-2; 72 h): 429 nM
O=C(NO)c1ccc(Cn2cnc3c(Nc4ccc(F)c(Cl)c4)ncnc32)cc1  IC50 (U-937; MTT; 72 h): 2940 nM
Cc1n[nH]c2ccc3nc(-c4ccc(C(=O)NCCN(C)C)cc4)c4c(c3c12)CCCCC4  GI50 (ML-2; 72 h): 1070 nM
CN1C(=O)C(=O)c2cc3c(c4c2c1cc1ccccc14)OCO3  IC50 (HuCC-A1; MTT; 75 h): 44400 nM
Nc1ccccc1NC(=O)c1ccc(Cn2cnc3c(Nc4ccc(Br)cc4F)ncnc32)cc1  IC50 (U-937; MTT; 72 h): 1370 nM
CCCCCCCCCCCCCCCCCCOc1ccc(CC(=O)OCC[N+](C)(C)C)cc1  inhibition (NCI-H226; SRB; 10 µM): 4.87%
CN(C)CCNC(=O)c1ccc(-c2nc3ccc4[nH]ncc4c3c3c2CCCC3)c(F)c1  GI50 (ML-2; 72 h): 243 nM
CCCCCCCCCCCCCCCCCCOc1ccccc1CC(=O)OCCC[N+](C)(C)C  inhibition (NCI-H226; SRB; 10 µM): 22%
O=C(NO)c1ccc(Cn2cnc3c(Nc4ccc(Cl)cc4)ncnc32)cc1  IC50 (U-937; MTT; 72 h): 7910 nM
CCCCCCCCCCCCCCCCCCOc1ccc(CC(=O)OCCC[N+](C)(C)C)cc1  inhibition (NCI-H226; SRB; 10 µM): 22.1%
CN(C)CCNC(=O)c1ccc(-c2nc3ccc4[nH]ncc4c3c3c2CCCCC3)cc1  GI50 (U-937; 72 h): 1480 nM
COc1cccc2c1C(=O)c1c(O)c3c(c(O)c1C2=O)C[C@@](O)(C(=O)CO)C[C@@H]3O[C@H]1C[C@H](N)[C@H](O)[C@H](C)O1  IC50 (HuCC-A1; MTT; 75 h): 840 nM
COc1cccc2c1C(=O)c1c(O)c3c(c(O)c1C2=O)C[C@@](O)(C(=O)CO)C[C@@H]3O[C@H]1C[C@H](N)[C@H](O)[C@H](C)O1  IC50 (MINO; 96 h): 11.7 nM
CCCCCCCCCCCCCCCCCCOc1cccc(CC(=O)OCC[N+]2(C)CCCCC2)c1  inhibition (NCI-H226; SRB; 10 µM): 10.8%
